Assay results from ChEMBL document CHEMBL4177645, “Exploration of multi-target potential of chromen-4-one based compounds in Alzheimer's disease: Design, synthesis and biological evaluations” (Bioorg Med Chem, 2017).
pIC50: −log10 of the molar value. Active and inactive are the calls of the source. No cut-off for these calls is given here.

What was measured:
Acetylcholinesterase = molecular target: T1, Acetylcholinesterase (Rattus norvegicus, UniProt P37136); test: Inhibition of rat brain AChE using acetylthiocholine iodide as substrate by spectroscopic method
T1 sequence (P37136 whole entry): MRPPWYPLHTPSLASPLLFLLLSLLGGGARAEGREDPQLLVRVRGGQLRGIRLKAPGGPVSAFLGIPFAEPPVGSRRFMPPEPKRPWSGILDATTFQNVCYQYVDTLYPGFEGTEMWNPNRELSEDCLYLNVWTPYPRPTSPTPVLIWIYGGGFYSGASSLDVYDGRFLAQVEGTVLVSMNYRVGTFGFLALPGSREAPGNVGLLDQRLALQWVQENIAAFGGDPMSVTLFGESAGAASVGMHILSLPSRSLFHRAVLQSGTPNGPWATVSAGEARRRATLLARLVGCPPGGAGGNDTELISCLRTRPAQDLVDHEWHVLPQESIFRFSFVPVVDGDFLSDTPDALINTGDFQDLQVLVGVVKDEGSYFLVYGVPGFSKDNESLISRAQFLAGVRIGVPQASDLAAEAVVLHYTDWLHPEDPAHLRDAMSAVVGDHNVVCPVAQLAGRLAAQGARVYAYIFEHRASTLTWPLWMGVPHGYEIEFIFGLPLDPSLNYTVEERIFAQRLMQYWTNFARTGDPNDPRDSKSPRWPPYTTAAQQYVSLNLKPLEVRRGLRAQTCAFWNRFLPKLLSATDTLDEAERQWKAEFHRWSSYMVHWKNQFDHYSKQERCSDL

[1] = Anti-glycosylation activity using BSA assessed as inhibition of AGE formation measured after 30 hrs by fluorescence spectrophotometric method; assay type: functional
Procedure, shortened: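 Glucose-mediated glycation of protein with fluorescent AGE read-out at 370 nm excitation / 440 nm emission. Test compounds dissolved in DMSO at different concentrations. Aminoguanidine positive control. Run in triplicate.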

Mus musculus [2] = test: Reversal of scopolamine-induced memory impairment in Swiss albino mouse assessed as attenuation of scopolamine-induced amnesia at 2 mg/kg, ip administered 30 mins prior to scopolamine challenge measured on day 4 by Morris water maze test; assay type: functional, organism-based
Procedure, shortened: (§1)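 Swiss albino mice of either sex (20–25 g), five per group. Scopolamine 0.5 mg/kg; agent (2, 5, 10 mg/kg, i.p.) given 30 min before scopolamine ahead of each of the first four trials. Morris water maze: escape latency on days 1–4, time in target quadrant on day 5. Vehicle 10% DMSO. Mean ± SD, two-way ANOVA with Tukey test.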

Mus musculus [3] = test: Reversal of scopolamine-induced memory impairment in Swiss albino mouse assessed as attenuation of scopolamine-induced […] time at 2 to 10 mg/kg, ip administered 30 mins prior to scopolamine challenge measured on day 4 by Morris water maze test; assay type: functional, organism-based; procedure, shortened: as §1
Mus musculus [4] = test: Antialzheimer activity in Swiss albino mouse brain assessed as reversal of scopolamine-induced […] assessed per mg protein at 10 mg/kg, ip (reference value: 1.25 +/- 0.04 nM/min/mg) by spectrophotometric analysis; assay type: functional
Mus musculus [5] = test: Reversal of scopolamine-induced memory impairment in Swiss albino mouse assessed as attenuation of scopolamine-induced decreased time spent in target quadrant at 2 to 10 mg/kg, ip administered 30 mins prior to scopolamine challenge measured on day 5 by Morris water maze test
Mus musculus [6] = test: Antialzheimer activity in Swiss albino mouse brain assessed as reversal of scopolamine-induced […] level at 5 mg/kg, ip (reference value: 26.51 +/- 0.79 nM/mg); assay type: functional
Procedure, shortened: (§2)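 Swiss albino mice of either sex (20–25 g), five per group, given scopolamine 0.5 mg/kg with test agent i.p. 30 min before scopolamine. After the water maze protocol, cortex and hippocampus were homogenized in ice-cold phosphate buffer pH 7.4 and spun 14,500 rpm, 15 min, 4 °C. Supernatant used for TBARS (Ohkawa) or reduced GSH (Beutler). Mean ± SD.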

Mus musculus [7] = test: Antialzheimer activity in Swiss albino mouse brain assessed as reversal of scopolamine-induced reduction in GSH levels at 10 mg/kg, ip (reference value: 21.3 +/- 0.81); assay type: functional; procedure, shortened: as §2
Mus musculus [8] = test: Antialzheimer activity in Swiss albino mouse brain assessed as reversal of scopolamine-induced […] level at 10 mg/kg, ip (reference value: 26.51 +/- 0.79 nM/mg); assay type: functional; procedure, shortened: as §2
Mus musculus [9] = test: Antialzheimer activity in Swiss albino mouse brain assessed as reversal of scopolamine-induced reduction in GSH levels at 5 mg/kg, ip (reference value: 21.3 +/- 0.81); assay type: functional; procedure, shortened: as §2
Mus musculus [10] = test: Antialzheimer activity in Swiss albino mouse brain assessed as reversal of scopolamine-induced […] assessed per mg protein at 5 mg/kg, ip (reference value: 1.25 +/- 0.04 nM/min/mg) by spectrophotometric analysis; assay type: functional
[11] = molecular target: T2, Acetylcholinesterase (Rattus norvegicus) (UniProt P37136); test: Mixed type inhibition of rat brain AChE at 0.01 to 0.1 uM using increasing concentration acetylthiocholine iodide as substrate by Lineweaver-Burk plot analysis
T2 sequence (whole entry): T1 sequence (P37136 whole entry)

[12] = molecular target: T2, Acetylcholinesterase (Rattus norvegicus); test: Potency index, ratio of donepezil IC50 to compound IC50 for inhibition of rat brain AChE

SMILES | pIC50 (Acetylcholinesterase) | pIC50 [1] | also measured
COc1ccc(-c2cc(=O)c3ccc(O)cc3o2)cc1OC | 7.43 | 4.32 | –
COc1cc(-c2cc(=O)c3ccc(OCCCN4CCC(C)CC4)cc3o2)cc(OC)c1OC | 8.21 | 4.38 | –
COc1cc2c(cc1OC)C(=O)C(CC1CCN(Cc3ccccc3)CC1)C2 (centres undefined) | – | – | Activity (Mus musculus [2]): Active
COc1ccc(-c2cc(=O)c3ccc(OCCN4CCC(C)CC4)cc3o2)cc1OC | 8.17 | 4.38 | –
COc1cc(-c2cc(=O)c3ccc(O)cc3o2)cc(OC)c1OC | 7.35 | 4.29 | –
COc1ccc(-c2cc(=O)c3ccc(OCCCCN4CCC(C)CC4)cc3o2)cc1 | 7.87 | 4.32 | –
COc1ccc(-c2cc(=O)c3ccc(OCCCN4CCC(C)CC4)cc3o2)cc1OC | 8.19 | 4.32 | –
N=C(N)NN [PIMAGEDINE] | – | 4.40 | –
COc1ccc(-c2cc(=O)c3ccc(O)cc3o2)cc1 | 7.46 | 4.38 | –
COc1ccc(-c2cc(=O)c3ccc(OCCCCCCN4CCC(C)CC4)cc3o2)cc1 | 7.32 | 4.24 | –
COc1ccc(-c2cc(=O)c3ccc(OCCCN4CCC(C)CC4)cc3o2)cc1 | 8.11 | 4.37 | –
COc1cc(-c2cc(=O)c3ccc(OCCN4CCC(C)CC4)cc3o2)cc(OC)c1OC | 8.23 | 4.43 | Activity (Mus musculus [3]): Active; Activity (Mus musculus [4]): 0.85 nmol/min/mg; Activity (Mus musculus [5]): Active; Activity (Mus musculus [6]): 20.14 nM/mg; Activity (Mus musculus [7]): 36.8 nM/mg; Activity (Mus musculus [8]): 17.6 nM/mg; Activity (Mus musculus [9]): 31.7 nM/mg; Activity (Mus musculus [10]): 0.97 nmol/min/mg; inhibition [11]: Active; Ratio IC50 [12]: 2
COc1ccc(-c2cc(=O)c3ccc(OCCCCCN4CCC(C)CC4)cc3o2)cc1 | 7.81 | 4.26 | –
